From PMC6034508 (Inorganic chemistry, 2018)

Key:
DU-145 cells = assay: Confocal imaging of intracellular fluorescence; type: cell-based; details: DU-145, CLIK-148 50 μM for 24 h before 7 (30 μM)
How it was run: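 Live DU-145 cells are grown 48 h in 35 mm dishes (DMEM, 10% FBS, 37 °C, 5% CO2), then given 30 μM test compound or DMSO vehicle for 2 h, washed thrice and imaged in PBS. In the inhibition arm, cells receive 50 μM CLIK-148 for 24 h first. Confocal imaging uses 405 nm excitation, 501–740 nm emission and 1.5 μm z-stacks, with four biological replicates at 20×. Thresholded fluorescence per image is divided by manual cell count.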

CTSL [1] = target: T1, CTSL (Homo sapiens, UniProt P07711); details: literature value; ref [47]; cited from earlier work
T1 sequence (P07711 114-333): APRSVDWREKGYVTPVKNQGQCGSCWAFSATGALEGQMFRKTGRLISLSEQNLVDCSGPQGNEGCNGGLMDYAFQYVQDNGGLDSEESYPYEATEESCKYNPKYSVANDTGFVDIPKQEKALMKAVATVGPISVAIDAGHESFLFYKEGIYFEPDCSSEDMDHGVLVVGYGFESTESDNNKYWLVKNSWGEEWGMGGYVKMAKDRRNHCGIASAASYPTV

CTSS = CTSS (Homo sapiens, UniProt P25774); assay: Cathepsin S inhibition, progress curve assay with Z-Val-Val-Arg-AMC; type: biochemical
Chain of CTSS (P25774 115-331): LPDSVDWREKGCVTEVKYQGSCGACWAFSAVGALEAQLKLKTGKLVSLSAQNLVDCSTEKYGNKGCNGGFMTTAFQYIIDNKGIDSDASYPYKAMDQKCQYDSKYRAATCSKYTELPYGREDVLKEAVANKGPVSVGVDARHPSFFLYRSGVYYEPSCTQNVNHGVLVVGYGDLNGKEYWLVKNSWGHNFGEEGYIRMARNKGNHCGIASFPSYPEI
How it was run: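 Buffer is 50 mM phosphate, pH 6.5, with 2.5 mM EDTA, DTT 8 mM and <1% DMSO, at 25 °C. Test compound is run at 1–20 μM. […] Results are averages of three independent experiments, errors as standard deviations.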

CTSL [2] = target: T1, CTSL; assay: Cathepsin L inhibition, progress curve assay with Z-Phe-Arg-AMC; type: biochemical
CTSB = CTSB (Homo sapiens, UniProt P07858); assay: Cathepsin B inhibition, progress curve assay with Z-Arg-Arg-AMC; type: biochemical
How it was run: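 Buffer is 0.4 M acetate, pH 5.5, with 5 mM EDTA, 0.01% Triton X-100, DTT 10 mM and <1% DMSO, at 25 °C. Test compound is run at 1 nM to 100 μM. Enzyme is added last, and free AMC release is followed at once over 15 min. Progress curves are fitted to obtain kinact and Ki. CA-074 is the positive control. Values are means of three independent experiments ± SD.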

For CN(C)C(=O)[C@H](Cc1ccccc1)NC(=O)[C@H]1O[C@@H]1C(=O)NCCc1ccccn1 [CLIK-148, reference compound], the “Decrease of intracellular fluorescence intensity of 7” value (DU-145 cells) is given as “over 50%” and the “CTSL kinact/Ki” value (CTSL [1]) is given as 11000 ± 3000 M⁻¹ s⁻¹.
With CN(C)C(=O)C(Cc1ccccc1)NC(=O)[C@H]1O[C@@H]1C(=O)NCCCNC(=O)c1ccc(-c2ccccn2)nc1 (stereo partly drawn) [Compound 2, (2S,3S)-N^2-(3-([2,2′-Bipyridine]-5-carboxamido)-propyl)-N^3-(1-(dimethylamino)-1-oxo-3-phenylpropan-2-yl)-oxirane-2,3-dicarboxamide] the Ki (CTSS) was 3 ± 0.8 µM, the kinact/KI (CTSS; pH 6.5, read-out: CTSS kinact/Ki) was 5300 ± 200 M⁻¹ s⁻¹ and the Ki (CTSL [2]) was 0.74 ± 0.05 µM. The “kinact/Ki ratio CTSL/CTSS (selectivity)” value (CTSL [2]; CTSL over CTSS) was 8, the kinact/KI (CTSL [2]; pH 5.5, read-out: CTSL kinact/Ki) was 42300 ± 4100 M⁻¹ s⁻¹ and the kinact (CTSL [2]; read-out: CTSL kinact (rate of irreversible inactivation)) was 0.031 ± 0.002 s⁻¹. For the same compound, the “Fold enhancement of CTSL kinact/Ki relative to free inhibitor 1” value (CTSL [2]; relative to 1) was “roughly 3 fold”, the Ki (CTSB) was 296 ± 8 µM and the kinact/KI (CTSB; pH 5.5, read-out: CTSB kinact/Ki) was 9 M⁻¹ s⁻¹.
For O=S(=O)([O-])C(F)(F)F.[C-]#[O+].[C-]#[O+].[C-]#[O+].[Re+].c1ccncc1.c1cnc2c(c1)ccc1cccnc12 [[Re(phen)(CO)3(pyridine)](OTf), reference compound], the “CTSL inhibition, in words” value (CTSL [2]; at concentrations up to 100 μM) was “no inhibition”.
